Experimental data reported in ChEMBL document CHEMBL1240327, “Small molecules enhance autophagy and reduce toxicity in Huntington's disease models” (Nat Chem Biol, 2007).
Active and inactive are the calls of the source. The rule behind the calls is not given here.

Legend:
[1] = test system: Saccharomyces cerevisiae; assay: Inhibition of 50 nM rapamycin-mediated cytostatic effect in yeast BY4742 after 48 to 96 hrs; type: functional, organism-based
[2] = test system: Saccharomyces cerevisiae; assay: Inhibition of rapamycin-mediated cytostatic effect in yeast RM11-1a after 48 to 96 hrs; type: functional
[3] = test system: Saccharomyces bayanus; assay: Inhibition of rapamycin-mediated cytostatic effect in Saccharomyces bayanus after 48 to 96 hrs; type: functional
[4] = test system: Saccharomyces mikatae; assay: Inhibition of rapamycin-mediated cytostatic effect in Saccharomyces mikatae after 48 to 96 hrs; type: functional
[5] = test system: Saccharomyces paradoxus; assay: Inhibition of rapamycin-mediated cytostatic effect in Saccharomyces paradoxus after 48 to 96 hrs; type: functional
[6] = test system: Saccharomyces cerevisiae; assay: Inhibition of 25 nM rapamycin-mediated cytostatic effect in yeast BY4742 at sub-lethal concentration after 48 to 96 hrs; type: functional, organism-based
[7] = test system: PC-12; assay: Enhancement of autophagy in rat PC12 cells assessed as decrease in alpha-synuclein A53T mutant level at 43 uM by immunoblotting; type: functional, cell-based
Method in brief: (§1)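 Stable PC12 line with doxycycline-inducible HA-tagged A53T α-synuclein; induced with 1 μg/ml doxycycline for 48 h, then doxycycline removed. Compounds added during the 24 h switch-off period, from 5 mg ml⁻¹ DMSO stock diluted 1:20000, 1:4000 or 1:400. HA immunoblot, densitometry relative to actin; control set to 100 %; three independent experiments, factorial ANOVA.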

[8] = Cytotoxicity against african green monkey COS7 cells at 43 uM after 24 hrs by FACS analysis; type: cell-based; details: chlorocebus aethiops, cos-7, 24 h
[9] = target: Huntingtin (Homo sapiens) (UniProt P42858); assay: Inhibition of EGFP-tagged huntingtin aggregation expressed in african green monkey COS7 cells at 43 uM after 48 hrs by […]; type: cell-based; details: COS-7
[10] = target: Huntingtin (Homo sapiens) (UniProt P42858); assay: Inhibition of EGFP-tagged huntingtin expressed in african green monkey COS7 cells assessed as protection against protein-induced cell death at 43 uM after 48 hrs […]; type: cell-based; details: COS-7
Method in brief: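 COS-7 cells transfected 4 h with EGFP-tagged huntingtin exon 1 (74 polyQ), then treated for 48 h. About 200 EGFP-positive cells were scored by fluorescence microscopy for aggregates; DAPI-stained nuclei with apoptotic morphology were counted as dead. Triplicate, scorer blinded. Results given as odds ratios vs DMSO (set to 1) with 95 % CI by logistic regression.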

[11] = target: Huntingtin (Mus musculus) (UniProt P42859); assay: Inhibition of EGFP-tagged huntingtin aggregation in MEF harboring Atg5 gene at 47 uM after 48 hrs by Western blot analysis
[12] = target: Huntingtin (Mus musculus) (UniProt P42859); assay: Inhibition of EGFP-tagged huntingtin aggregation in MEF harboring Atg5 gene at 43 uM after 48 hrs by Western blot analysis
[13] = target: Huntingtin (Mus musculus) (UniProt P42859); assay: Inhibition of EGFP-tagged huntingtin aggregation in Atg5-deficient MEF at 47 uM after 48 hrs by Western blot analysis
[14] = target: Huntingtin (Mus musculus) (UniProt P42859); assay: Inhibition of EGFP-tagged huntingtin aggregation in Atg5-deficient MEF at 43 uM after 48 hrs by […]
[15] = test system: HeLa; assay: Induction of autophagy in human HeLa cells harboring MAP1LC3 gene at 43 uM after 24 hrs by DAPI staining-based fluorescence microscopy; type: functional, cell-based
Method in brief: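 Stable EGFP-LC3 HeLa cells treated 24 h. EGFP-positive autophagic vesicles were imaged by confocal microscopy with DAPI nuclear counterstain.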

[16] = test system: HeLa; assay: Increase in MAP1LC3 level in bafilomycin A1-treated human HeLa cells at 43 uM treated fro 24 hrs before bafilomycin A1 challenge by immunoblotting analysis; type: functional, cell-based
Method in brief: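 HeLa cells stably expressing EGFP-LC3 were pretreated with compound for 24 h, then given 200 nM bafilomycin A1 for 4 h. EGFP-LC3-II was measured by anti-EGFP immunoblot with densitometry relative to actin, from three independent experiments.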

[17] = test system: Drosophila melanogaster; assay: Neuroprotective activity in Drosophila melanogaster Huntington's disease model harboring huntington protein mutant assessed as protection against neurodegeneration at 200 uM; type: functional, organism-based
[18] = test system: Drosophila melanogaster; assay: Toxicity against Drosophila melanogaster Huntington's disease model at 200 uM; type: organism-based; details: in vivo
[19] = target: Serine/threonine-protein kinase mTOR (Homo sapiens) (UniProt P42345); assay: Inhibition of mTOR phosphorylation expressed in african green monkey COS7 cells at 43 uM by Western blot analysis; type: cell-based; details: COS-7
[20] = test system: COS-7; assay: Effect on ATg6 level in african green monkey COS7 cells at 43 uM after 24 hrs by immunoblotting; type: functional, cell-based; details: Chlorocebus aethiops
[21] = test system: COS-7; assay: Effect on ATg5 level in african green monkey COS7 cells at 43 uM after 24 hrs by immunoblotting; type: functional, cell-based; details: Chlorocebus aethiops
[22] = test system: COS-7; assay: Effect on ATg7 level in african green monkey COS7 cells at 43 uM after 24 hrs by immunoblotting; type: functional, cell-based; details: Chlorocebus aethiops
[23] = test system: COS-7; assay: Effect on ATg12 level in african green monkey COS7 cells at 43 uM after 24 hrs by immunoblotting; type: functional, cell-based; details: Chlorocebus aethiops
[24] = test system: COS-7; assay: Increase in conjugated Atg12-Atg5 level in african green monkey COS7 cells at 43 uM after 24 hrs by immunoblotting; type: functional, cell-based; details: Chlorocebus aethiops
[25] = test system: HeLa; assay: Inhibition of proteasome activity in human HeLa cells assessed as induction of ubiquitinG76V-EGFP reporter level at 43 uM after 24 hrs by immunoblotting
[26] = test system: PC-12; assay: Enhancement of rapamycin-induced clearance of alpha-synuclein A53T mutant protein in rat PC12 cells at 43 uM after 8 hrs by immunoblotting; type: functional, cell-based
Method in brief: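 Inducible PC12 A53T α-synuclein line (1 μg/ml doxycycline, 48 h, then switched off). Compound given alone or with 0.2 μM rapamycin over an 8 h switch-off period. Read-out is anti-HA immunoblot with densitometry relative to actin, n=3, control as 100 %.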

[27] = target: Huntingtin (Homo sapiens) (UniProt P42858); assay: Inhibition of EGFP-tagged huntingtin aggregation expressed in african green monkey COS7 cells at 43 uM after 24 hrs by […] in presence of 0.2 uM rapamycin; type: cell-based; details: COS-7
[28] = test system: Saccharomyces cerevisiae; assay: Enhancement of 20 nM rapamycin-mediated cytostatic effect in yeast BY4742 after 48 to 96 hrs; type: functional, organism-based
[29] = test system: Saccharomyces cerevisiae; assay: Enhancement of rapamycin-mediated cytostatic effect in yeast RM11-1a after 48 to 96 hrs; type: functional
[30] = test system: Saccharomyces bayanus; assay: Enhancement of rapamycin-mediated cytostatic effect in Saccharomyces bayanus after 48 to 96 hrs; type: functional
[31] = test system: Saccharomyces mikatae; assay: Enhancement of rapamycin-mediated cytostatic effect in Saccharomyces mikatae after 48 to 96 hrs; type: functional
[32] = test system: Saccharomyces paradoxus; assay: Enhancement of rapamycin-mediated cytostatic effect in Saccharomyces paradoxus after 48 to 96 hrs; type: functional
[33] = test system: PC-12; assay: Enhancement of autophagy in rat PC12 cells assessed as decrease in alpha-synuclein A53T mutant level at 5 mg/ml by densitometry; type: functional, cell-based; method in brief: as §1
[34] = test system: PC-12; assay: Enhancement of autophagy in rat PC12 cells assessed as decrease in alpha-synuclein A53T mutant level at 47 uM by immunoblotting; type: functional, cell-based; method in brief: as §1

Huntingtin (Mus musculus), sequence (P42859 whole entry): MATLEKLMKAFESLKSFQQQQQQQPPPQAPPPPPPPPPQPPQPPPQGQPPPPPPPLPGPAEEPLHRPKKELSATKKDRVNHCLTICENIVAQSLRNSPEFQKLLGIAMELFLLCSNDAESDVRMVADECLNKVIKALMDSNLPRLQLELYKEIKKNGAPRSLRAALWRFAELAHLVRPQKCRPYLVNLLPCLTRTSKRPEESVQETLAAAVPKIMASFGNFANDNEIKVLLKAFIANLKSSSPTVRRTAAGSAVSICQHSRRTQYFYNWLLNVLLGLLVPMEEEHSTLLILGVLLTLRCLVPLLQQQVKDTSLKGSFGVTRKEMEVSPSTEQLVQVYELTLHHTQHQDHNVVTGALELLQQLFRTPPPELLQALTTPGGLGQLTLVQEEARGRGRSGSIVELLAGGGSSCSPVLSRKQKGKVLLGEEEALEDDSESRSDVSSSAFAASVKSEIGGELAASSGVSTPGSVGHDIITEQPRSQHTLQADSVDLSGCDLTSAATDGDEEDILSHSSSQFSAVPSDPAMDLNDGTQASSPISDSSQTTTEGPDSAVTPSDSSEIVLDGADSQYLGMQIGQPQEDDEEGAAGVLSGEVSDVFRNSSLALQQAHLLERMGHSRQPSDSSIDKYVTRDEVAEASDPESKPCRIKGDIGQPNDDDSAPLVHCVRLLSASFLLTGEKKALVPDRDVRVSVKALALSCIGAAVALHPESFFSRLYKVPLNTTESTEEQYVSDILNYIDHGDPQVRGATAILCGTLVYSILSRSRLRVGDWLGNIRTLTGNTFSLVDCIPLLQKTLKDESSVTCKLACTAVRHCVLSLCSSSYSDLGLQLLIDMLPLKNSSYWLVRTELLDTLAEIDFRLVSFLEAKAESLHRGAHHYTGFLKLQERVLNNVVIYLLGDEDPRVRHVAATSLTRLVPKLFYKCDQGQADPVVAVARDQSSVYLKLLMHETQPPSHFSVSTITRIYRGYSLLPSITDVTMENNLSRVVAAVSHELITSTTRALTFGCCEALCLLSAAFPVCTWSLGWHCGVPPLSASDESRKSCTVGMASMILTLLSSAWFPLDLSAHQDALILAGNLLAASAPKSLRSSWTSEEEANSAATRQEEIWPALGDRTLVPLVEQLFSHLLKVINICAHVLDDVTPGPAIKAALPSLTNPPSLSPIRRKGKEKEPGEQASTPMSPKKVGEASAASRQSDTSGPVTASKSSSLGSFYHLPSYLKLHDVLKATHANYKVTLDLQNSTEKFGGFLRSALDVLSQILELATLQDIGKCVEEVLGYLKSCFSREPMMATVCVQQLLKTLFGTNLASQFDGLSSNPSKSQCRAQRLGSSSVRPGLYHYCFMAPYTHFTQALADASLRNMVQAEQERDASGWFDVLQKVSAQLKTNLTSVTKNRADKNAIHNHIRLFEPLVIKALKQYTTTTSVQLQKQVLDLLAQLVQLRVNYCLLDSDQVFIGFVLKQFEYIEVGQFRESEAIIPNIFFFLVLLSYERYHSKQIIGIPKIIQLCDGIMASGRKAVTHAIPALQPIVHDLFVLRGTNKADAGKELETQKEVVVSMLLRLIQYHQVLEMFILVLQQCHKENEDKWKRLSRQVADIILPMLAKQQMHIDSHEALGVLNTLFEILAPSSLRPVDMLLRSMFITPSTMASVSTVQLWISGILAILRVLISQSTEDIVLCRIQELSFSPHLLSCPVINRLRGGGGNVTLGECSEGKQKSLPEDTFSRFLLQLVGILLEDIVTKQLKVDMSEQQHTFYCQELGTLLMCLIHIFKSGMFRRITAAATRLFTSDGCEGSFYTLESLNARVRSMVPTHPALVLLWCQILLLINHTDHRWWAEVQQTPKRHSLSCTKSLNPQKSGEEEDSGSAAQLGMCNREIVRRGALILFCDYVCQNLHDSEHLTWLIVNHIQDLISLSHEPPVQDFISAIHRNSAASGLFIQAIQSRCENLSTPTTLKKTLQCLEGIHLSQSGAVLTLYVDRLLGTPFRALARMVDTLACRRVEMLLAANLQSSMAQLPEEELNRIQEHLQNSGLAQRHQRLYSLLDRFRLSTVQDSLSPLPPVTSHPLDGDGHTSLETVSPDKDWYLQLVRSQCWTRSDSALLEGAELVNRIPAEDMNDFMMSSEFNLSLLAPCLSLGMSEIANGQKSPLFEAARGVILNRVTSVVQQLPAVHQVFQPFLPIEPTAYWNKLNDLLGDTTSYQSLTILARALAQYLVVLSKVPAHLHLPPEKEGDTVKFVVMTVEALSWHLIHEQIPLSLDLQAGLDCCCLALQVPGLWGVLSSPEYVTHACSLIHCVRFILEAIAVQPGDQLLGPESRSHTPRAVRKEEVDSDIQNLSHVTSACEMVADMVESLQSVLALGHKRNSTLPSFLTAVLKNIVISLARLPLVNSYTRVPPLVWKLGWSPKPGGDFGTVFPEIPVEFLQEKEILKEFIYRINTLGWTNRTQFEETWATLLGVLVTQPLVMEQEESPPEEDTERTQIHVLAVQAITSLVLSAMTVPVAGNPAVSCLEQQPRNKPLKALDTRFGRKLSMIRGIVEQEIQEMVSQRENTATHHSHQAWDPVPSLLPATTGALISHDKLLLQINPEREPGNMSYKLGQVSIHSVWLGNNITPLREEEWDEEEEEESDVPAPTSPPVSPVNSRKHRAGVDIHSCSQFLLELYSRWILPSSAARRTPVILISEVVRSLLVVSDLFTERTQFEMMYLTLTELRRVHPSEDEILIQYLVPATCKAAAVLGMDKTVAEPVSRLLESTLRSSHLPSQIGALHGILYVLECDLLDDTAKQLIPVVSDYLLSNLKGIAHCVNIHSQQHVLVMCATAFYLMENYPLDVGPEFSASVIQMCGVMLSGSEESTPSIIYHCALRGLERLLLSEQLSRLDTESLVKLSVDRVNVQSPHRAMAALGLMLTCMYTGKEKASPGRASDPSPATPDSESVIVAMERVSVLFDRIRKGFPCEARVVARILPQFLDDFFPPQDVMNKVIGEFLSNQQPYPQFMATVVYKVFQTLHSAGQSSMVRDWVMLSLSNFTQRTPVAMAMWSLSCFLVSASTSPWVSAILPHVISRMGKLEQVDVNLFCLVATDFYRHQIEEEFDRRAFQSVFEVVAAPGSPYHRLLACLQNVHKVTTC

O=C1C(Nc2ccccc2)=CC(=O)c2ncccc21
EC50 [1]: 10.4 µM
inhibition [2]: Active
inhibition [3]: Active
inhibition [4]: Active
inhibition [5]: Active

COc1ccc(C[C@H]2NC[C@H](O)[C@H]2OC(C)=O)cc1
inhibition [6]: inactive

C/C(=C/C(=O)c1ccc(Cl)cc1)Nc1cccc(O)c1
Activity [7]: Active
Activity [8]: Non-toxic
inhibition [9]: Active
inhibition [10]: Active
inhibition [11]: inactive
inhibition [12]: Active
inhibition [13]: inactive
inhibition [14]: Active
Activity [15]: Active
Activity [16]: Active
Activity [17]: Active
Activity [18]: Non-toxic
inhibition [19]: inactive
Activity [20]: inactive
Activity [21]: inactive
Activity [22]: inactive
Activity [23]: inactive
Activity [24]: inactive
inhibition [25]: inactive
Activity [26]: Active
inhibition [27]: Active
EC50 [28]: 17.4 µM
Activity [29]: Active
Activity [30]: Active
Activity [31]: Active
Activity [32]: Active
Activity [33]: Active
Activity [34]: Active
